# System: Staphylococcus aureus
# Experiment: Antibacterial activity against Staphylococcus aureus after 18 to 22 hrs by broth microdilution method
# Format: functional
# Conditions: not given
# Outline: (§1)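 Broth microdilution per NCCLS in Mueller-Hinton II broth; isolates subcultured for purity. Compounds dissolved in DMSO, serial dilutions 256 to 0.5 µg/mL; inoculum 10^5/mL. Controls: organism without compound, medium only. Incubation 18 to 22 h at 35 °C. MIC is the lowest concentration giving complete growth inhibition, read by unaided eye.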
row,Compound,MIC [µg/mL]
1,C=CCC/C(C)=N/N=C1\SCC(=O)N1CN1C(=O)c2ccccc2C1=O,> 256
2,CCC(CC)=N/N=C1\SCC(=O)N1CN1C(=O)c2ccccc2C1=O,> 256
3,CC1CCC/C1=N\N=C1/SCC(=O)N1Cc1cccc2ccccc12 (stereo not given),> 256
4,CCCCC/C(C)=N/N=C1\SCC(=O)N1CN1C(=O)c2ccccc2C1=O,> 256
5,CCCC/C(CC)=N/N=C1\SCC(=O)N1CN1C(=O)c2ccccc2C1=O,> 256

# System: Staphylococcus warneri
# Experiment: Antibacterial activity against Staphylococcus warneri after 18 to 22 hrs by broth microdilution method
# Format: functional
# Conditions: not given
# Outline: as §1
row,Compound,MIC [µg/mL]
1,C=CCC/C(C)=N/N=C1\SCC(=O)N1CN1C(=O)c2ccccc2C1=O,> 256
2,CCC(CC)=N/N=C1\SCC(=O)N1CN1C(=O)c2ccccc2C1=O,> 256
3,CC1CCC/C1=N\N=C1/SCC(=O)N1Cc1cccc2ccccc12 (stereo not given),> 256
4,CCCCC/C(C)=N/N=C1\SCC(=O)N1CN1C(=O)c2ccccc2C1=O,> 256
5,CCCC/C(CC)=N/N=C1\SCC(=O)N1CN1C(=O)c2ccccc2C1=O,> 256

# System: Enterococcus faecalis
# Experiment: Antibacterial activity against […] faecalis after 18 to 22 hrs by broth microdilution method
# Format: functional
# Conditions: not given
# Outline: as §1
row,Compound,MIC [µg/mL]
1,C=CCC/C(C)=N/N=C1\SCC(=O)N1CN1C(=O)c2ccccc2C1=O,> 256
2,CCC(CC)=N/N=C1\SCC(=O)N1CN1C(=O)c2ccccc2C1=O,> 256
3,CC1CCC/C1=N\N=C1/SCC(=O)N1Cc1cccc2ccccc12 (stereo not given),> 256
4,CCCCC/C(C)=N/N=C1\SCC(=O)N1CN1C(=O)c2ccccc2C1=O,> 256
5,CCCC/C(CC)=N/N=C1\SCC(=O)N1CN1C(=O)c2ccccc2C1=O,> 256

# System: Staphylococcus haemolyticus
# Experiment: Antibacterial activity against Staphylococcus haemolyticus after 18 to 22 hrs by broth microdilution method
# Format: functional
# Conditions: not given
# Outline: as §1
row,Compound,MIC [µg/mL]
1,C=CCC/C(C)=N/N=C1\SCC(=O)N1CN1C(=O)c2ccccc2C1=O,> 256
2,CCC(CC)=N/N=C1\SCC(=O)N1CN1C(=O)c2ccccc2C1=O,> 256
3,CC1CCC/C1=N\N=C1/SCC(=O)N1Cc1cccc2ccccc12 (stereo not given),> 256
4,CCCCC/C(C)=N/N=C1\SCC(=O)N1CN1C(=O)c2ccccc2C1=O,> 256
5,CCCC/C(CC)=N/N=C1\SCC(=O)N1CN1C(=O)c2ccccc2C1=O,> 256

# System: Escherichia coli
# Experiment: Antibacterial activity against Escherichia coli at after 18 to 22 hrs by broth microdilution method
# Format: functional
# Conditions: not given
# Outline: as §1
row,Compound,MIC [µg/mL]
1,C=CCC/C(C)=N/N=C1\SCC(=O)N1CN1C(=O)c2ccccc2C1=O,> 256
2,CCC(CC)=N/N=C1\SCC(=O)N1CN1C(=O)c2ccccc2C1=O,> 256
3,CC1CCC/C1=N\N=C1/SCC(=O)N1Cc1cccc2ccccc12 (stereo not given),> 256
4,CCCCC/C(C)=N/N=C1\SCC(=O)N1CN1C(=O)c2ccccc2C1=O,> 256
5,CCCC/C(CC)=N/N=C1\SCC(=O)N1CN1C(=O)c2ccccc2C1=O,> 256

# System: Proteus mirabilis
# Experiment: Antibacterial activity against Proteus mirabilis after 18 to 22 hrs by broth microdilution method
# Format: functional
# Conditions: not given
# Outline: as §1
row,Compound,MIC [µg/mL]
1,C=CCC/C(C)=N/N=C1\SCC(=O)N1CN1C(=O)c2ccccc2C1=O,> 256
2,CCC(CC)=N/N=C1\SCC(=O)N1CN1C(=O)c2ccccc2C1=O,> 256
3,CC1CCC/C1=N\N=C1/SCC(=O)N1Cc1cccc2ccccc12 (stereo not given),> 256
4,CCCCC/C(C)=N/N=C1\SCC(=O)N1CN1C(=O)c2ccccc2C1=O,> 256
5,CCCC/C(CC)=N/N=C1\SCC(=O)N1CN1C(=O)c2ccccc2C1=O,> 256

# System: Enterobacter sp.
# Experiment: Antibacterial activity against Enterobacter sp. after 18 to 22 hrs by broth microdilution method
# Format: functional
# Conditions: not given
# Outline: as §1
row,Compound,MIC [µg/mL]
1,C=CCC/C(C)=N/N=C1\SCC(=O)N1CN1C(=O)c2ccccc2C1=O,> 256
2,CCC(CC)=N/N=C1\SCC(=O)N1CN1C(=O)c2ccccc2C1=O,> 256
3,CC1CCC/C1=N\N=C1/SCC(=O)N1Cc1cccc2ccccc12 (stereo not given),> 256
4,CCCCC/C(C)=N/N=C1\SCC(=O)N1CN1C(=O)c2ccccc2C1=O,> 256
5,CCCC/C(CC)=N/N=C1\SCC(=O)N1CN1C(=O)c2ccccc2C1=O,> 256

# System: Klebsiella oxytoca
# Experiment: Antibacterial activity against Klebsiella oxytoca after 18 to 22 hrs by broth microdilution method
# Format: functional
# Conditions: not given
# Outline: as §1
row,Compound,MIC [µg/mL]
1,C=CCC/C(C)=N/N=C1\SCC(=O)N1CN1C(=O)c2ccccc2C1=O,> 256
2,CCC(CC)=N/N=C1\SCC(=O)N1CN1C(=O)c2ccccc2C1=O,> 256
3,CC1CCC/C1=N\N=C1/SCC(=O)N1Cc1cccc2ccccc12 (stereo not given),> 256
4,CCCCC/C(C)=N/N=C1\SCC(=O)N1CN1C(=O)c2ccccc2C1=O,> 256
5,CCCC/C(CC)=N/N=C1\SCC(=O)N1CN1C(=O)c2ccccc2C1=O,> 256

# System: Candida albicans
# Experiment: Antifungal activity against Candida albicans clinical isolate after 24 hrs by sabouraud dextrose broth based microdilution method
# Format: functional
# Conditions: not given
# Outline: (§2)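 Clinical isolates identified by conventional methods and subcultured for purity. Broth microdilution per NCCLS in Sabouraud dextrose broth; compounds dissolved in DMSO and serially diluted; inoculum 10^3/mL. Controls: fungi without compound, medium only. Incubated 24 h at 37 °C. MIC is the lowest concentration with complete growth inhibition by unaided eye. Values are geometric means over isolates per species.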
row,Compound,MIC [µg/mL]
1,C=CCC/C(C)=N/N=C1\SCC(=O)N1CN1C(=O)c2ccccc2C1=O,4
2,CCC(CC)=N/N=C1\SCC(=O)N1CN1C(=O)c2ccccc2C1=O,2
3,CC1CCC/C1=N\N=C1/SCC(=O)N1Cc1cccc2ccccc12 (stereo not given),4
4,CCCCC/C(C)=N/N=C1\SCC(=O)N1CN1C(=O)c2ccccc2C1=O,4
5,CCCC/C(CC)=N/N=C1\SCC(=O)N1CN1C(=O)c2ccccc2C1=O,4

# System: Nakaseomyces glabratus
# Experiment: Antifungal activity against Candida glabrata clinical isolate after 24 hrs by sabouraud dextrose broth based microdilution method
# Format: functional
# Conditions: not given
# Outline: as §2
row,Compound,MIC [µg/mL]
1,C=CCC/C(C)=N/N=C1\SCC(=O)N1CN1C(=O)c2ccccc2C1=O,32
2,CCC(CC)=N/N=C1\SCC(=O)N1CN1C(=O)c2ccccc2C1=O,8
3,CC1CCC/C1=N\N=C1/SCC(=O)N1Cc1cccc2ccccc12 (stereo not given),32
4,CCCCC/C(C)=N/N=C1\SCC(=O)N1CN1C(=O)c2ccccc2C1=O,8
5,CCCC/C(CC)=N/N=C1\SCC(=O)N1CN1C(=O)c2ccccc2C1=O,16

# System: Candida tropicalis
# Experiment: Antifungal activity against Candida tropicalis clinical isolate after 24 hrs by sabouraud dextrose broth based microdilution method
# Format: functional
# Conditions: not given
# Outline: as §2
row,Compound,MIC [µg/mL]
1,C=CCC/C(C)=N/N=C1\SCC(=O)N1CN1C(=O)c2ccccc2C1=O,4
2,CCC(CC)=N/N=C1\SCC(=O)N1CN1C(=O)c2ccccc2C1=O,8
3,CC1CCC/C1=N\N=C1/SCC(=O)N1Cc1cccc2ccccc12 (stereo not given),2
4,CCCCC/C(C)=N/N=C1\SCC(=O)N1CN1C(=O)c2ccccc2C1=O,128
5,CCCC/C(CC)=N/N=C1\SCC(=O)N1CN1C(=O)c2ccccc2C1=O,2

# System: Pichia kudriavzevii
# Experiment: Antifungal activity against Candida krusei clinical isolate after 24 hrs by sabouraud dextrose broth based microdilution method
# Format: functional
# Conditions: not given
# Outline: as §2
row,Compound,MIC [µg/mL]
1,C=CCC/C(C)=N/N=C1\SCC(=O)N1CN1C(=O)c2ccccc2C1=O,32
2,CCC(CC)=N/N=C1\SCC(=O)N1CN1C(=O)c2ccccc2C1=O,8
3,CC1CCC/C1=N\N=C1/SCC(=O)N1Cc1cccc2ccccc12 (stereo not given),2
4,CCCCC/C(C)=N/N=C1\SCC(=O)N1CN1C(=O)c2ccccc2C1=O,2
5,CCCC/C(CC)=N/N=C1\SCC(=O)N1CN1C(=O)c2ccccc2C1=O,32

# System: Candida parapsilosis
# Experiment: Antifungal activity against Candida parapsilosis clinical isolate after 24 hrs by sabouraud dextrose broth based microdilution method
# Format: functional
# Conditions: Lodderomyces parapsilosis
# Outline: as §2
row,Compound,MIC [µg/mL]
1,C=CCC/C(C)=N/N=C1\SCC(=O)N1CN1C(=O)c2ccccc2C1=O,128
2,CCC(CC)=N/N=C1\SCC(=O)N1CN1C(=O)c2ccccc2C1=O,8
3,CC1CCC/C1=N\N=C1/SCC(=O)N1Cc1cccc2ccccc12 (stereo not given),8
4,CCCCC/C(C)=N/N=C1\SCC(=O)N1CN1C(=O)c2ccccc2C1=O,2
5,CCCC/C(CC)=N/N=C1\SCC(=O)N1CN1C(=O)c2ccccc2C1=O,8

# System: [Candida] sake
# Experiment: Antifungal activity against Candida sake clinical isolate after 24 hrs by sabouraud dextrose broth based microdilution method
# Format: functional
# Conditions: Fermentozyma sake
# Outline: as §2
row,Compound,MIC [µg/mL]
1,C=CCC/C(C)=N/N=C1\SCC(=O)N1CN1C(=O)c2ccccc2C1=O,8
2,CCC(CC)=N/N=C1\SCC(=O)N1CN1C(=O)c2ccccc2C1=O,8
3,CC1CCC/C1=N\N=C1/SCC(=O)N1Cc1cccc2ccccc12 (stereo not given),2
4,CCCCC/C(C)=N/N=C1\SCC(=O)N1CN1C(=O)c2ccccc2C1=O,2
5,CCCC/C(CC)=N/N=C1\SCC(=O)N1CN1C(=O)c2ccccc2C1=O,2
